From ChEMBL document CHEMBL5143669, “Stapled peptides as scaffolds for developing radiotracers for intracellular targets: Preliminary evaluation of a radioiodinated MDM2-binding stapled peptide in the SJSA-1 osteosarcoma model” (Bioorg Med Chem Lett, 2022)

Assays:
[1] = Stability in human serum assessed as intact peptide level at 37 degC incubated for 1 hr by RP-HPLC analysis; format: ADME, cell-free; conditions: read-out: Drug uptake
In short: (§1)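 125I-labeled peptide was incubated in human serum at 37 °C for up to 72 h. Aliquots were run by RP-HPLC (RP-18 column, ethanol/0.05 M sodium acetate pH 5.5 gradient, 1 mL/min), and intact peptide was expressed as percentage of injected activity.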

[2] = Stability in human serum assessed as intact peptide level at 37 degC incubated for 72 hrs by RP-HPLC analysis; format: ADME, cell-free; conditions: read-out: Drug uptake; in short: as §1
[3] = Drug uptake in MDM2-amplified human SJSA-1 cells expressing wild type p53 at 5 to 50 uM incubated for 1 hr; format: ADME, cell-based; conditions: sjsa-1, 1 h, dose 5-50 µM
In short: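 SJSA-1 cells (MDM2-amplified, wild-type p53) in 24-well plates were incubated 1 h with 125I-labeled peptide in serum-free RPMI-1640, with or without unlabeled parent peptide (5–50 μM) for blocking. They were then washed three times with PBS and lysed; retained activity was normalized to well protein (%/mg protein). Triplicates, mean ± SD.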

[4] = Drug uptake in MDM2-amplified human SJSA-1 cells expressing wild type p53 assessed as initially bound radioactivity incubated for 0.5 hrs subsequently re-incubating the cells with fresh medium for up to 2 hrs; format: ADME, cell-based; conditions: sjsa-1, 0.5 h
In short: (§2)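 SJSA-1 cells were loaded with 125I-labeled peptide for 1 h, then reincubated in fresh medium for 0.5–2 h. Cell-retained activity and cumulative release into the supernatant were expressed as percentage of initially bound activity.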

[5] = Drug uptake in MDM2-amplified human SJSA-1 cells expressing wild type p53 assessed as initially bound radioactivity incubated for 1 hrs subsequently re-incubating the cells with fresh medium for up to 2 hrs; format: ADME, cell-based; conditions: sjsa-1, 1 h; in short: as §2
[6] = Drug uptake in MDM2-amplified human SJSA-1 cells expressing wild type p53 assessed as initially bound radioactivity incubated for 1.5 hrs subsequently re-incubating the cells with fresh medium for up to 2 hrs; format: ADME, cell-based; conditions: sjsa-1, 1.5 h; in short: as §2
[7] = Biodistribution in Spleen of athymic mouse xenografted with human SJSA-1 cells at 166.5 kBq, iv after 30 mins by automated gamma counting method; format: ADME, organism-based; conditions: in vivo, 0.5 h
In short: (§3)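 125I-labeled peptide (166.5 kBq in 100 μL) was injected via tail vein into athymic mice bearing flank SJSA-1 xenografts, n = 5 per time point. Tumors, blood and major organs were gamma-counted at 0.5, 2, 6 and 24 h post-injection. Values are %ID/g.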

[8] = Biodistribution in Heart of athymic mouse xenografted with human SJSA-1 cells at 166.5 kBq, iv after 30 mins by automated gamma counting method; format: ADME, organism-based; conditions: in vivo, 0.5 h; in short: as §3
[9] = Biodistribution in Urinary bladder of athymic mouse xenografted with human SJSA-1 cells at 166.5 kBq, iv after 30 mins by automated gamma counting method; format: ADME, organism-based; conditions: in vivo, 0.5 h
In short: (§4)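 Athymic mice bearing flank SJSA-1 xenografts received 125I-SIB-labeled peptide (166.5 kBq, 100 μL) by tail vein; groups of five per time point. Tumor, blood and organs were taken at 0.5–24 h and counted by gamma counter; values expressed as %ID/g.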

[10] = Biodistribution in Muscle of athymic mouse xenografted with human SJSA-1 cells at 166.5 kBq, iv after 30 mins by automated gamma counting method; format: ADME, organism-based, Muscle tissue; conditions: in vivo, 0.5 h; in short: as §3
[11] = Biodistribution in Bone of athymic mouse xenografted with human SJSA-1 cells at 166.5 kBq, iv after 30 mins by automated gamma counting method; format: ADME, organism-based, Bone element; conditions: in vivo, 0.5 h; in short: as §3
[12] = Biodistribution in Liver of athymic mouse xenografted with human SJSA-1 cells at 166.5 kBq, iv after 2 hrs by automated gamma counting method; format: ADME, organism-based; conditions: in vivo; in short: as §3
[13] = Biodistribution in Spleen of athymic mouse xenografted with human SJSA-1 cells at 166.5 kBq, iv after 2 hrs by automated gamma counting method; format: ADME, organism-based; conditions: in vivo; in short: as §3
[14] = Biodistribution in Urinary bladder of athymic mouse xenografted with human SJSA-1 cells at 166.5 kBq, iv after 2 hrs by automated gamma counting method; format: ADME, organism-based; conditions: in vivo; in short: as §4
[15] = Biodistribution in Small intestine of athymic mouse xenografted with human SJSA-1 cells at 166.5 kBq, iv after 2 hrs by automated gamma counting method; format: ADME, organism-based; conditions: in vivo; in short: as §3
[16] = Biodistribution in Thyroid of athymic mouse xenografted with human SJSA-1 cells at 166.5 kBq, iv after 2 hrs by automated gamma counting method; format: ADME, organism-based, Thyroid gland; conditions: in vivo; in short: as §4
[17] = Biodistribution in Liver of athymic mouse xenografted with human SJSA-1 cells at 166.5 kBq, iv after 6 hrs by automated gamma counting method; format: ADME, organism-based; conditions: in vivo; in short: as §3
[18] = Biodistribution in Spleen of athymic mouse xenografted with human SJSA-1 cells at 166.5 kBq, iv after 6 hrs by automated gamma counting method; format: ADME, organism-based; conditions: in vivo; in short: as §3
[19] = Biodistribution in Lung of athymic mouse xenografted with human SJSA-1 cells at 166.5 kBq, iv after 6 hrs by automated gamma counting method; format: ADME, organism-based; conditions: in vivo; in short: as §3
[20] = Biodistribution in Heart of athymic mouse xenografted with human SJSA-1 cells at 166.5 kBq, iv after 6 hrs by automated gamma counting method; format: ADME, organism-based; conditions: in vivo; in short: as §3
[21] = Biodistribution in Urinary bladder of athymic mouse xenografted with human SJSA-1 cells at 166.5 kBq, iv after 6 hrs by automated gamma counting method; format: ADME, organism-based; conditions: in vivo; in short: as §4
[22] = Biodistribution in Stomach of athymic mouse xenografted with human SJSA-1 cells at 166.5 kBq, iv after 6 hrs by automated gamma counting method; format: ADME, organism-based; conditions: in vivo; in short: as §4
[23] = Biodistribution in Brain of athymic mouse xenografted with human SJSA-1 cells at 166.5 kBq, iv after 6 hrs by automated gamma counting method; format: ADME, organism-based; conditions: in vivo; in short: as §3
[24] = Biodistribution in Liver of athymic mouse xenografted with human SJSA-1 cells at 166.5 kBq, iv after 24 hrs by automated gamma counting method; format: ADME, organism-based; conditions: in vivo; in short: as §3
[25] = Biodistribution in Spleen of athymic mouse xenografted with human SJSA-1 cells at 166.5 kBq, iv after 24 hrs by automated gamma counting method; format: ADME, organism-based; conditions: in vivo; in short: as §3
[26] = Biodistribution in Urinary bladder of athymic mouse xenografted with human SJSA-1 cells at 166.5 kBq, iv after 24 hrs by automated gamma counting method; format: ADME, organism-based; conditions: in vivo; in short: as §4
[27] = Biodistribution in Small intestine of athymic mouse xenografted with human SJSA-1 cells at 166.5 kBq, iv after 24 hrs by automated gamma counting method; format: ADME, organism-based; conditions: in vivo; in short: as §3
[28] = Biodistribution in Large intestine of athymic mouse xenografted with human SJSA-1 cells at 166.5 kBq, iv after 24 hrs by automated gamma counting method; format: ADME, organism-based; conditions: in vivo; in short: as §3
[29] = Biodistribution in Thyroid of athymic mouse xenografted with human SJSA-1 cells at 166.5 kBq, iv after 24 hrs by automated gamma counting method; format: ADME, organism-based, Thyroid gland; conditions: in vivo; in short: as §4
[30] = Biodistribution in Muscle of athymic mouse xenografted with human SJSA-1 cells at 166.5 kBq, iv after 24 hrs by automated gamma counting method; format: ADME, organism-based, Muscle tissue; conditions: in vivo; in short: as §3
[31] = Biodistribution in Blood of athymic mouse xenografted with human SJSA-1 cells at 166.5 kBq, iv after 24 hrs by automated gamma counting method; format: ADME, organism-based; conditions: in vivo; in short: as §3
[32] = Biodistribution in Bone of athymic mouse xenografted with human SJSA-1 cells at 166.5 kBq, iv after 24 hrs by automated gamma counting method; format: ADME, organism-based, Bone element; conditions: in vivo; in short: as §3
[33] = Biodistribution in Skin of athymic mouse xenografted with human SJSA-1 cells at 166.5 kBq, iv after 24 hrs by automated gamma counting method; format: ADME, organism-based, Skin of body; conditions: in vivo; in short: as §3

In the case of `CC(=O)NC(CCCCNC(=O)c1cccc([125I])c1)C(=O)NCCCCCC(=O)N[C@H](C(=O)N[C@@H](CO)C(=O)N[C@@H](Cc1ccccc1)C(=O)N[C@@]1(C)CCCCCC/C=C/CCC[C@@](C)(C(=O)N[C@@H](CCC(=O)O)C(=O)N[C@@H](CC(N)=O)C(=O)N[C@@H](Cc2ccccc2)C(N)=O)NC(=O)[C@H](CC(C)C)NC(=O)[C@H](CC(C)C)NC(=O)[C@H](C)NC(=O)[C@H](Cc2c[nH]c3ccccc23)NC(=O)[C@H](Cc2ccc(O)cc2)NC(=O)[C@H](CCC(=O)O)NC1=O)[C@@H](C)O` (stereo partly drawn), the remaining at 1 h [1] is reported as 98.2%, the remaining at 72 h [2] is reported as 96% and the Drug uptake [3] is reported as 12.4%. It also gave a Drug uptake [4] of 83.1%, a Drug uptake [5] of 72.8% and a Drug uptake [6] of 66.4%. For the same molecule, the Drug uptake [7] was 1.29 % ID/g, the Drug uptake [8] was 2.52 % ID/g and the Drug uptake [9] was 0.61 % ID/g. For the same molecule, the Drug uptake [10] was 0.16 % ID/g, the Drug uptake [11] was 0.38 % ID/g and the Drug uptake [12] was 18.41 % ID/g. For the same molecule, the Drug uptake [13] was 1.8 % ID/g, the Drug uptake [14] was 0.58 % ID/g and the Drug uptake [15] was 2.17 % ID/g. For the same molecule, the Drug uptake [16] was 1.14 % ID/g, the Drug uptake [17] was 11.41 % ID/g and the Drug uptake [18] was 1.99 % ID/g. For the same molecule, the Drug uptake [19] was 2.49 % ID/g, the Drug uptake [20] was 2.14 % ID/g and the Drug uptake [21] was 0.95 % ID/g. For the same molecule, the Drug uptake [22] was 1.9 % ID/g, the Drug uptake [23] was 0.2 % ID/g and the Drug uptake [24] was 4.72 % ID/g. The Drug uptake [25] was 0.58 % ID/g, the Drug uptake [26] was 0.29 % ID/g and the Drug uptake [27] was 0.86 % ID/g. The Drug uptake [28] was 1.87 % ID/g, the Drug uptake [29] was 0.27 % ID/g and the Drug uptake [30] was 0.16 % ID/g. The Drug uptake [31] was 0.62 % ID/g, the Drug uptake [32] was 0.16 % ID/g and the Drug uptake [33] was 0.52 % ID/g.
